Experimental findings from ChEMBL document CHEMBL1132791, “1-Oxacephem-based human chymase inhibitors: discovery of stable inhibitors in human plasma” (Bioorg Med Chem Lett, 2000) are described below.

A short description of series [1]: The compound was evaluated for its half-life period. It is filed as ADME. The essentials: (§1)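 Compound, dissolved in DMSO, was spiked into human plasma and incubated at 37 °C. Stability was read as the percentage of intact compound left after 30 min. Half-life in human plasma was taken from this same incubation.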
The target in another series is Prothrombin (Homo sapiens, UniProt P00734). Description: Inhibitory concentration was measured against thrombin.
The target in the next series is T1, Neutrophil elastase (Homo sapiens, UniProt P08246).
T1 sequence (P08246 whole entry): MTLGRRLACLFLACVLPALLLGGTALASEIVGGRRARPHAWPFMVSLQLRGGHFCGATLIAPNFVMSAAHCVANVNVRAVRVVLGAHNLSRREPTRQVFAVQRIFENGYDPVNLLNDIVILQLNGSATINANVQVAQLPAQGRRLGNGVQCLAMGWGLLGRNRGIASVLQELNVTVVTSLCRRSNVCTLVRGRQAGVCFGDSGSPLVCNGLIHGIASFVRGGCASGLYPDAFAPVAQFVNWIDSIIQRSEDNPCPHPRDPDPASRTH
Description: Inhibitory concentration was measured against elastase.

Series [2] can be described thus: The percent remaining in human plasma after 30 min was determined. The format is ADME, cell-free. Conditions: read-out: Stability. The gist of the method:
as §1

A further series deals with T2, Chymase (Homo sapiens, UniProt P23946).
T2 sequence (P23946 whole entry): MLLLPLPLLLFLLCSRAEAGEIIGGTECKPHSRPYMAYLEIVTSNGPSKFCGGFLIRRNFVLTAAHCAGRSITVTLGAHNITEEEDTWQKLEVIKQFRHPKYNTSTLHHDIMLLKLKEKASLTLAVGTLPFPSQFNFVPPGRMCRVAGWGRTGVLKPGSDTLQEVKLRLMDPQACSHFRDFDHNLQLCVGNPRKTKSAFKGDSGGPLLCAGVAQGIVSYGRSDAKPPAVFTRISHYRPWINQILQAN
Description: Inhibition of human Serine protease chymase.

The target of another series is Serine protease 1 (Homo sapiens, UniProt P07477). Description: Inhibitory concentration was measured against trypsin.
Serine protease 1, sequence (P07477 whole entry): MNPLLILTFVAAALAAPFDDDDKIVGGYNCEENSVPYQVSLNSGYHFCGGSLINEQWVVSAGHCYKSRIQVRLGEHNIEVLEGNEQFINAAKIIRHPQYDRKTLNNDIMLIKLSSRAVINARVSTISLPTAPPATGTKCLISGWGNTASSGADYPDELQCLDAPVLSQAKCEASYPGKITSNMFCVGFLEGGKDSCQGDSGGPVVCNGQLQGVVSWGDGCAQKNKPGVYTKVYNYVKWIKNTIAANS
A further series deals with Chymotrypsinogen A (Bos taurus, UniProt P00766). Description: Inhibitory concentration was measured against alpha-chymotrypsin.
The target of the next series is Plasminogen (Rattus norvegicus, UniProt Q01177). Description: Inhibitory concentration was measured against plasmin.
Plasminogen, sequence (Q01177 97-581 limits assumed): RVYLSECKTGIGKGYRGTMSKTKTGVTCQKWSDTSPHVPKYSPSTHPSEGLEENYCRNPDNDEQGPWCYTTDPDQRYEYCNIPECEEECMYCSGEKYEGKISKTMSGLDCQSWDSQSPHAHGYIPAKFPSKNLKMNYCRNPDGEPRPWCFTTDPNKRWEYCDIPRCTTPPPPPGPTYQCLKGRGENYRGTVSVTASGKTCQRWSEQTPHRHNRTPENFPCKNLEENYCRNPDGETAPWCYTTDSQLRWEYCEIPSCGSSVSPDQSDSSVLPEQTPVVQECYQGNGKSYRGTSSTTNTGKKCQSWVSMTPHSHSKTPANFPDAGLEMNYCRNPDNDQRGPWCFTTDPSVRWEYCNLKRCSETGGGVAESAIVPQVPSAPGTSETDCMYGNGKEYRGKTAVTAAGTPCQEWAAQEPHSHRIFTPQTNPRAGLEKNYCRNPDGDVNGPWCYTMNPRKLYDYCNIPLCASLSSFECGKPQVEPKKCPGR
Plasminogen, sequence (Q01177 582-812 limits assumed): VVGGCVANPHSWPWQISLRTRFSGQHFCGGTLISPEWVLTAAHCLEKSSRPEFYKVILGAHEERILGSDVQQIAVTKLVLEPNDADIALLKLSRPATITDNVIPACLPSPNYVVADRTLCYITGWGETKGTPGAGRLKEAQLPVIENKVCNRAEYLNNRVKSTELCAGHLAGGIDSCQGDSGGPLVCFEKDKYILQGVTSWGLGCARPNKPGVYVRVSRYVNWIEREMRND

SMILES strings stand for the structures. A value given as a limit tells only on which side of the number the result lay.

What is called half-life is the time needed for the level to fall by half in the phase considered. A high value points to slow loss. By IC50 is commonly meant the concentration needed to halve the response being measured. Lower therefore signals greater potency in that assay. As for `CCOc1ccccc1C(=O)N[C@]1(OC)C(=O)N2C(C(=O)OCc3ccc(C(=O)O)cc3)=C(CSc3nnnn3C)CO[C@@H]21`, in series [1], the half-life was 1.5 h. Also, the IC50 on Prothrombin is 3.6 µM; against Neutrophil elastase, 9.5 µM; on Chymase, 0.027 µM; at Serine protease 1, 2.1 µM; against Chymotrypsinogen A it was 0.16 µM; against Plasminogen, greater than 10 µM. Besides, the remaining at 0.5 h in series [2] was found to be 87%.
Consider `CO[C@@]1(NC(=O)Cc2ccc(O)cc2)C(=O)N2C(C(=O)OCc3cccc(C)c3)=C(CSc3nnc(C)s3)CO[C@@H]21`, for which the remaining at 0.5 h in series [2] is 13%.
For the molecule `COc1ccccc1C(=O)N[C@]1(OC)C(=O)N2C(C(=O)OC(c3ccccc3)c3ccccc3)=C(CSc3nnnn3C)CO[C@@H]21`, the remaining at 0.5 h in series [2] is 73%.
Same read-out and setting: the result for `CO[C@@]1(NC(=O)c2ccccc2OC(C)C)C(=O)N2C(C(=O)OCc3ccc(C(=O)O)cc3)=C(CSc3nnnn3C)CO[C@@H]21` reads 42%.
Still for that read-out and setting: then `CO[C@@]1(NC(=O)Cc2ccc(O)cc2)C(=O)N2C(C(=O)OC(c3ccccc3)c3ccccc3)=C(CSc3nnnn3C)CO[C@@H]21`, with 40%.
On to `CCCOc1ccccc1C(=O)N[C@]1(OC)C(=O)N2C(C(=O)OCc3ccc(C(=O)O)cc3)=C(CSc3nnnn3C)CO[C@@H]21`, for which the remaining at 0.5 h in series [2] is 26%.
With `CO[C@@]1(NC(=O)Cc2ccc(O)cc2)C(=O)N2C(C(=O)OCc3cccc(C)c3)=C(CSc3nnnn3C)CO[C@@H]21`, the remaining at 0.5 h in series [2] is 10%.
As for `CO[C@@]1(NC(=O)Cc2ccc(O)cc2)C(=O)N2C(C(=O)OCc3cccc(C)c3)=C(CSc3nnnn3CC(=O)O)CO[C@@H]21`, the remaining at 0.5 h in series [2] came out at 5%.
As for `CO[C@@]1(NC(=O)c2ccccc2Oc2ccccc2)C(=O)N2C(C(=O)OCc3ccc(C(=O)O)cc3)=C(CSc3nnnn3C)CO[C@@H]21`, the remaining at 0.5 h in series [2] was found to be 63%.
For the molecule `CO[C@@]1(NC(=O)Cc2ccc(N(C)C)cc2)C(=O)N2C(C(=O)OC(c3ccccc3)c3ccccc3)=C(CSc3nnnn3C)CO[C@@H]21`, the remaining at 0.5 h in series [2] is 53%.
In the case of `CO[C@@]1(NC(=O)Cc2ccc(O)cc2)C(=O)N2C(C(=O)OCc3cccc(C)c3)=C(C)CO[C@@H]21`, in series [2], the remaining at 0.5 h came out at 59%. This molecule also returned an IC50 against Chymase greater than 10 µM.
Regarding `COc1ccccc1C(=O)N[C@]1(OC)C(=O)N2C(C(=O)OCc3ccc(C(=O)O)cc3)=C(CSc3nnnn3C)CO[C@@H]21`, the remaining at 0.5 h in series [2] stood at 26%.
Still for that read-out and setting: the result for `CCC(C)Oc1ccccc1C(=O)N[C@]1(OC)C(=O)N2C(C(=O)OCc3ccc(C(=O)O)cc3)=C(CSc3nnnn3C)CO[C@@H]21` (stereo partly drawn) reads 39%.
With `COc1ccccc1C(=O)N[C@]1(OC)C(=O)N2C(C(=O)OCc3cccc(C)c3)=C(CSc3nnnn3CC(=O)O)CO[C@@H]21`, the half-life in series [1] is less than 0.167 h. In series [2], the remaining at 0.5 h was 11%.
